The IC50 is the concentration that inhibits the measured activity by half. Low readings indicate greater potency, high ones weaker potency.

The structures appear in SMILES notation.

In the first series the test system is Plasmodium falciparum. The series is described as follows: Parasite growth in chloroquine-sensitive Plasmodium falciparum NF54. It is filed as functional, organism-based. Summed up: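 P. falciparum NF54 or K1 was maintained by the Trager-Jensen culture method with minor variations. Growth inhibition was measured by a semiautomated microdilution assay on asynchronous stock cultures.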
With `CCN(CC)CC(C)Nc1ccnc2cc(Cl)ccc12` (stereo not given), the IC50 amounted to 0.041 µM.

In the case of `CCN(CC)CCCC(C)Nc1ccnc2ccccc12` (stereo not given), the IC50 turned out to be 0.35 µM.

Take `CCN(CC)CCCC(C)Nc1cc(C)nc2cc(Cl)ccc12` (stereo not given): half-maximal inhibition (IC50) required 0.15 µM.

`CCN(CC)CCCC(C)Nc1ccnc2cc(N)ccc12` (stereo not given) displayed an IC50 of 2.6 µM.

`CCN(CC)CCCC(C)Nc1ccnc2ccc(Cl)cc12` (stereo not given) gave a 50% inhibitory concentration (IC50) of 0.17 µM. This IC50 is about 15-fold lower than that of the compound before.

The compound `CCNc1ccnc2cc(Cl)ccc12` registered an IC50 of 0.82 µM.

Turning to `CCN(CC)CCCC(C)Nc1ccnc2cc([N+](=O)[O-])ccc12` (stereo not given), the IC50 was determined as 0.015 µM.

In the case of `CCC(CC)CCCC(C)Nc1ccnc2cc(Cl)ccc12` (stereo not given), the IC50 is 0.054 µM. Against the preceding compound, the IC50 is about 3.6-fold higher.

Compound `CCN(CC)CCCC(C)Nc1c(C)cnc2cc(Cl)ccc12` (stereo not given) registered an IC50 of 0.02 µM. Compared with the last compound, the IC50 is about 2.7-fold lower.

The compound `CCN(CC)CCCC(C)Nc1ccnc2cc(Br)ccc12` (stereo not given) registered an IC50 of 0.093 µM. This IC50 is about 4.6-fold higher than that of the compound before.

Take `CCN(CC)CCCCC(C)Nc1ccnc2cc(Cl)ccc12` (stereo not given): half-maximal inhibition (IC50) required 0.024 µM.

The compound `Nc1ccnc2cc(Cl)ccc12` yielded an IC50 of 1.7 µM. Against the preceding compound, the IC50 is about 71-fold higher.

`CCNCCCC(C)Nc1ccnc2cc(Cl)ccc12` (stereo not given) [DESETHYLCHLOROQUINE] returned an IC50 of 0.045 µM.

A further series concerns the target hematin (cell-free polymerization, no protein). In words: Inhibition of hematin polymerization.
Consider `CCN(CC)CC(C)Nc1ccnc2cc(Cl)ccc12` (stereo not given), for which the IC50 is 18 µM.

For `CCN(CC)CCCC(C)Nc1ccnc2ccccc12` (stereo not given), the IC50 was over 2500 µM.

Compound `CCN(CC)CCCC(C)Nc1ccnc2cc(N)ccc12` (stereo not given) had an IC50 of over 2500 µM.

For the compound `CCN(CC)CCCC(C)Nc1ccnc2ccc(Cl)cc12` (stereo not given), the IC50 was over 2500 µM.

For the compound `CCNc1ccnc2cc(Cl)ccc12`, half-maximal inhibition (IC50) required 70 µM.

Regarding `CCN(CC)CCCC(C)Nc1c(C)cnc2cc(Cl)ccc12` (stereo not given), half-maximal inhibition (IC50) required 15 µM. Against the preceding compound, the IC50 is about 4.7-fold lower.

`CCNCCCC(C)Nc1ccnc2cc(Cl)ccc12` (stereo not given) [DESETHYLCHLOROQUINE] had an IC50 of 15 µM.

Tested on in a further series: not listed separately
The series is described as follows: Association constant evaluated towards Hematin mu-oxo dimer.
With `CCN(CC)CC(C)Nc1ccnc2cc(Cl)ccc12` (stereo not given), the Ka was found to be 270000 M⁻¹.

On to `CCN(CC)CCCC(C)Nc1ccnc2ccccc12` (stereo not given), for which the Ka is 85000 M⁻¹.

As for `CCN(CC)CCCC(C)Nc1cc(C)nc2cc(Cl)ccc12` (stereo not given), the Ka was determined as 91000 M⁻¹.

Compound `CCN(CC)CCCC(C)Nc1ccnc2cc(N)ccc12` (stereo not given) yielded a Ka of 290000 M⁻¹.

For the compound `CCNc1ccnc2cc(Cl)ccc12`, the Ka is 46000 M⁻¹.

Take `CCN(CC)CCCC(C)Nc1ccnc2cc([N+](=O)[O-])ccc12` (stereo not given): the Ka was 290000 M⁻¹.

`CCC(CC)CCCC(C)Nc1ccnc2cc(Cl)ccc12` (stereo not given) showed a Ka of 79000 M⁻¹.

`CCN(CC)CCCC(C)Nc1c(C)cnc2cc(Cl)ccc12` (stereo not given) gave a Ka of 150000 M⁻¹.

Consider `CCN(CC)CCCC(C)Nc1ccnc2cc(Br)ccc12` (stereo not given), for which the Ka is 120000 M⁻¹.

For the compound `CCN(CC)CCCCC(C)Nc1ccnc2cc(Cl)ccc12` (stereo not given), the Ka was found to be 150000 M⁻¹.

`Nc1ccnc2cc(Cl)ccc12` yielded a Ka of 52000 M⁻¹.

Consider `CCNCCCC(C)Nc1ccnc2cc(Cl)ccc12` (stereo not given) [DESETHYLCHLOROQUINE], for which the Ka was 180000 M⁻¹.

The next series concerns Plasmodium falciparum. The series is described as follows: Parasite growth in chloroquine-resistant Plasmodium falciparum K1.
In the case of `CCN(CC)CC(C)Nc1ccnc2cc(Cl)ccc12` (stereo not given), the 50% inhibitory concentration (IC50) amounted to 0.093 µM. That is a double-digit nanomolar value.

`CCN(CC)CCCC(C)Nc1ccnc2ccccc12` (stereo not given) yielded a 50% inhibitory concentration (IC50) of 8 µM.

Regarding `CCN(CC)CCCC(C)Nc1cc(C)nc2cc(Cl)ccc12` (stereo not given), the IC50 amounted to 1.1 µM.

`CCN(CC)CCCC(C)Nc1ccnc2cc(N)ccc12` (stereo not given) displayed an IC50 of 4.3 µM.

Compound `CCN(CC)CCCC(C)Nc1ccnc2ccc(Cl)cc12` (stereo not given) displayed a concentration for half-maximal inhibition (IC50) of 4.9 µM.

The compound `CCNc1ccnc2cc(Cl)ccc12` registered a concentration for half-maximal inhibition (IC50) of 0.87 µM. This IC50 is about 5.6-fold lower than that of the compound before.

`CCN(CC)CCCC(C)Nc1ccnc2cc([N+](=O)[O-])ccc12` (stereo not given) registered an IC50 of 0.068 µM. Against the preceding compound, the IC50 is about 13-fold lower.

`CCC(CC)CCCC(C)Nc1ccnc2cc(Cl)ccc12` (stereo not given) showed an IC50 of 0.2 µM. This IC50 is about 2.9-fold higher than that of the compound before.

On to `CCN(CC)CCCC(C)Nc1c(C)cnc2cc(Cl)ccc12` (stereo not given), for which the half-maximal inhibitory concentration (IC50) was 0.059 µM.

As for `CCN(CC)CCCC(C)Nc1ccnc2cc(Br)ccc12` (stereo not given), the IC50 amounted to 1.4 µM.

The compound `CCN(CC)CCCCC(C)Nc1ccnc2cc(Cl)ccc12` (stereo not given) came in with an IC50 of 0.42 µM.

`Nc1ccnc2cc(Cl)ccc12` displayed a 50% inhibitory concentration (IC50) of 1 µM.

Compound `CCNCCCC(C)Nc1ccnc2cc(Cl)ccc12` (stereo not given) [DESETHYLCHLOROQUINE] gave a 50% inhibitory concentration (IC50) of 1.3 µM.

The record behind these values is ChEMBL document CHEMBL1132467, “Structural specificity of chloroquine-hematin binding related to inhibition of hematin polymerization and parasite growth” (J Med Chem, 1999).
